Experimental data reported in ChEMBL document CHEMBL4725432, “Dethioacylation by Sirtuins 1-3: Considerations for Drug Design Using Mechanism-Based Sirtuin Inhibition” (ACS Med Chem Lett, 2020).
Structures can show the parent of a compound that is named as a salt. Activity calls are given as the source filed them. No cut-off for these calls is given here. Residues, ends and D or L forms follow the SMILES beside them. *: point of attachment. Cbz = O=C(OCc1ccccc1)*; Tfa = O=C(C(F)(F)F)*; NHiPr = CC(C)N*

molecular target: T1, NAD-dependent protein deacetylase sirtuin-1 (Homo sapiens) (UniProt Q96EB6); test: Inhibition of human recombinant N-terminal GST-tagged SIRT1 (193 to 741 residues) expressed in Escherichia coli using Ac-Gln-Pro-Lys-Lys(Ac)-AMC (oxo-10) as substrate at 100 uM by fluorescence assay relative to control; conditions: not given
T1 sequence (whole entry): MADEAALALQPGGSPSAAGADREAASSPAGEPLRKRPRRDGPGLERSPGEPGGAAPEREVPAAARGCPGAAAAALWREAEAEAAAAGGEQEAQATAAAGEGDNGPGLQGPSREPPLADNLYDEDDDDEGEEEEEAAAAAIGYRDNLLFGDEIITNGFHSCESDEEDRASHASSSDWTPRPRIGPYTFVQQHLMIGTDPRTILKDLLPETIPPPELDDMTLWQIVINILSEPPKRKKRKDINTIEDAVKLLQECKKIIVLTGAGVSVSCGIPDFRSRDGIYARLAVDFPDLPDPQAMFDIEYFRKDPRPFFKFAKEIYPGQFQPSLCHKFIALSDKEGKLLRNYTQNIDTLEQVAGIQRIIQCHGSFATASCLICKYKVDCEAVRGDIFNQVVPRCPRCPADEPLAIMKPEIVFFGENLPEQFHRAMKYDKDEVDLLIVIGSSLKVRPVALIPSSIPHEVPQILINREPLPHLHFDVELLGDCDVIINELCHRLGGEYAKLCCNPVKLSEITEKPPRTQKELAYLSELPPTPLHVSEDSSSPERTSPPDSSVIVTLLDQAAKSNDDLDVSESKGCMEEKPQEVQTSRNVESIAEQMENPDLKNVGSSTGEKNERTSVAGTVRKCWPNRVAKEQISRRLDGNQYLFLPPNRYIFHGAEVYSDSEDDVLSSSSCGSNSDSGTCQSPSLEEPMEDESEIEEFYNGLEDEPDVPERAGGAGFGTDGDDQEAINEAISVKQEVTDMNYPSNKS

SMILES | inhibition [%]
CC(C)NC(=O)[C@H](Cc1c[nH]c2ccccc12)NC(=O)[C@H](CCCCNC(=O)C(F)(F)F)NC(=O)OCc1ccccc1 (Cbz-Lys(Tfa)-Trp-NHiPr) | 24

molecular target: T1, NAD-dependent protein deacetylase sirtuin-1 (Homo sapiens); test: Inhibition of human recombinant N-terminal GST-tagged SIRT1 (193 to 741 residues) deacetylation activity in presence of substrate and NAD+ at 15 uM after 15 mins by reversed-phase UPLC-MS analysis relative to control; set-up: scale not given: the % may be the effect or the level left; conditions: not given

SMILES | Activity [%]
CC(=O)NCCCC[C@H](NC(=O)OCc1ccccc1)C(=O)N[C@@H](Cc1c[nH]c2ccccc12)C(=O)NC(C)C (Cbz-Lys(Ac)-Trp-NHiPr) | > 80

test system: not listed separately; test: Metabolic stability of compound in human serum assessed as half life incubated for >10 mins measured after 90 mins by HPLC analysis; assay type: ADME, cell-free; conditions: not given

SMILES | half-life [h]
CNC(=S)NCCCC[C@H](NC(=O)OCc1ccccc1)C(=O)N[C@@H](Cc1c[nH]c2ccccc12)C(=O)NC(C)C | < 1

molecular target: T1, NAD-dependent protein deacetylase sirtuin-1 (Homo sapiens); test: Inhibition of human N-terminal GST-tagged SIRT1 (193 to 741 residues) expressed in Escherichia coli preincubated with NAD+ for 30 mins using Ac-Gln-Pro-Lys-Lys(Ac)-AMC (oxo-10) as substrate at 1 to 100 uM measured after 90 mins by fluorescence assay; conditions: dose microM 1-100, time 120.0 min
In short: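 Recombinant SIRT1 (100 nM) preincubated 30 min with compound, either with or without NAD+ (500 μM), before the fluorogenic deacetylation read-out. Single-dose %-inhibition. Two independent experiments in duplicate, standard deviation.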

SMILES | inhibition
CNC(=S)NCCCC[C@H](NC(=O)OCc1ccccc1)C(=O)N[C@@H](Cc1c[nH]c2ccccc12)C(=O)NC(C)C | Active
NC(=O)C1CCCc2c1[nH]c1ccc(Cl)cc21 (stereo unspecified) | inactive
CC(C)NC(=O)[C@H](Cc1c[nH]c2ccccc12)NC(=O)[C@H](CCCCNC(=O)C(F)(F)F)NC(=O)OCc1ccccc1 (Cbz-Lys(Tfa)-Trp-NHiPr) | inactive

molecular target: T2, NAD-dependent protein deacetylase sirtuin-3, mitochondrial (Homo sapiens) (UniProt Q9NTG7); test: Inhibition of human N-terminal GST-tagged SIRT3 (102 to 399 residues) expressed in Escherichia coli using Ac-Gln-Pro-Lys-Lys(but)-AMC (oxo-12) as substrate at 100 uM by fluorescence assay relative to control; conditions: not given
T2 sequence (whole entry): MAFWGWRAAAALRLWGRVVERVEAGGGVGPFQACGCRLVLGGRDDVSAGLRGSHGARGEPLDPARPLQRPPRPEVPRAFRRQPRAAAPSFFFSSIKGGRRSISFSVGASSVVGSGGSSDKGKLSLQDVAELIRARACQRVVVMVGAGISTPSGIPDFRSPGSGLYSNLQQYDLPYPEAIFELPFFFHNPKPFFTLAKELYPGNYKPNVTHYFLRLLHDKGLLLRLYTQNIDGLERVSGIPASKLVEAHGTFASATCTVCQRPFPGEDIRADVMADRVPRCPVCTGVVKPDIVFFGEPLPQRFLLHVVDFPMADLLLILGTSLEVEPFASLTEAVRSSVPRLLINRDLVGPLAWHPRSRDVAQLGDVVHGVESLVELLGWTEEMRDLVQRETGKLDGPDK

SMILES | inhibition [%]
CC(C)NC(=O)[C@H](Cc1c[nH]c2ccccc12)NC(=O)[C@H](CCCCNC(=O)C(F)(F)F)NC(=O)OCc1ccccc1 (Cbz-Lys(Tfa)-Trp-NHiPr) | 5

test system: not listed separately; test: Metabolic stability of compound in human serum assessed as drug degradation incubated for >10 mins measured after 90 mins by HPLC analysis; assay type: ADME, cell-free; conditions: 1.5 h

SMILES | Activity
CNC(=S)NCCCC[C@H](NC(=O)OCc1ccccc1)C(=O)N[C@@H](Cc1c[nH]c2ccccc12)C(=O)NC(C)C | Not Active

molecular target: T3, NAD-dependent protein deacetylase sirtuin-2 (Homo sapiens) (UniProt Q8IXJ6); test: Inhibition of human recombinant C-terminal His-tagged SIRT2 (50 to 356 residues) deacetylation activity in presence of substrate and NAD+ at 15 uM incubated 15 to 60 mins by reversed-phase UPLC-MS analysis; conditions: time min 15-60
T3 sequence (whole entry): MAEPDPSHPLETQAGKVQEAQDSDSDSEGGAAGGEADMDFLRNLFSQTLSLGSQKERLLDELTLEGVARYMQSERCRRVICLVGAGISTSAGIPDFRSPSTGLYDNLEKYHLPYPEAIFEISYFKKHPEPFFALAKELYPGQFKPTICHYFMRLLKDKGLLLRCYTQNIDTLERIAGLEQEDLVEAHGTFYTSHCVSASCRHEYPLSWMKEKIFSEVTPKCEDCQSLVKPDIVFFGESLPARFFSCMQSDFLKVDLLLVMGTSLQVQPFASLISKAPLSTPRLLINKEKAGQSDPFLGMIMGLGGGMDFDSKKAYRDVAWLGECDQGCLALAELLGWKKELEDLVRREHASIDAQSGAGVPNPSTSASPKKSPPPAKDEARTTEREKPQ

SMILES | inhibition
CC(=O)NCCCC[C@H](NC(=O)OCc1ccccc1)C(=O)N[C@@H](Cc1c[nH]c2ccccc12)C(=O)NC(C)C (Cbz-Lys(Ac)-Trp-NHiPr) | inactive

molecular target: T2, NAD-dependent protein deacetylase sirtuin-3, mitochondrial (Homo sapiens); test: Inhibition of human recombinant N-terminal GST-tagged SIRT3 (102 to 399 residues) deacetylation activity in presence of substrate and NAD+ at 15 uM after 60 mins measured by reversed-phase UPLC-MS analysis relative to control; conditions: not given

SMILES | inhibition [%]
CC(=O)NCCCC[C@H](NC(=O)OCc1ccccc1)C(=O)N[C@@H](Cc1c[nH]c2ccccc12)C(=O)NC(C)C (Cbz-Lys(Ac)-Trp-NHiPr) | 54

molecular target: T3, NAD-dependent protein deacetylase sirtuin-2 (Homo sapiens); test: Inhibition of human C-terminal His-tagged SIRT2 (50 to 356 residues) expressed in Escherichia coli using Ac-Gln-Pro-Lys-Lys(pro)-AMC (oxo-11) as substrate at 100 uM by fluorescence assay relative to control; conditions: not given

SMILES | inhibition [%]
CC(C)NC(=O)[C@H](Cc1c[nH]c2ccccc12)NC(=O)[C@H](CCCCNC(=O)C(F)(F)F)NC(=O)OCc1ccccc1 (Cbz-Lys(Tfa)-Trp-NHiPr) | 3

molecular target: T3, NAD-dependent protein deacetylase sirtuin-2 (Homo sapiens); test: Inhibition of human recombinant C-terminal His-tagged SIRT2 (50 to 356 residues) deacetylation activity in presence of substrate and NAD+ incubated for 60 mins measured after 90 mins by fluorescence assay; conditions: not given
In short: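 Recombinant SIRT2 (100 nM or 250 nM) incubated with fluorogenic thioacyl or oxo lysine-AMC substrates plus NAD+. Deacylation read by fluorescence. Two independent experiments in duplicate, standard deviation.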

SMILES | inhibition
CC(=O)NCCCC[C@H](NC(=O)OCc1ccccc1)C(=O)N[C@@H](Cc1c[nH]c2ccccc12)C(=O)NC(C)C (Cbz-Lys(Ac)-Trp-NHiPr) | inactive

molecular target: T1, NAD-dependent protein deacetylase sirtuin-1 (Homo sapiens); test: Inhibition of SIRT1 in HEK293 cells assessed as increase in p53 acetylation co-treated with TSA at 25 uM for 6 hrs by western blot analysis; assay type: cell-based; conditions: not given
In short: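 HEK293 cells exposed 6 h to compound at 25 μM together with TSA (1 μM). Whole-cell lysates immunoblotted for Ac-p53 (K382) and total p53. Ratio Ac-p53/p53 normalized to DMSO control. Two independent experiments in duplicate, SEM.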

SMILES | inhibition
CNC(=S)NCCCC[C@H](NC(=O)OCc1ccccc1)C(=O)N[C@@H](Cc1c[nH]c2ccccc12)C(=O)NC(C)C | Active
CC(C)NC(=O)[C@H](Cc1c[nH]c2ccccc12)NC(=O)[C@H](CCCCNC(=O)C(F)(F)F)NC(=O)OCc1ccccc1 (Cbz-Lys(Tfa)-Trp-NHiPr) | inactive

The remaining lines, values ahead:

inhibition | SMILES
Active | NC(=O)C1CCCc2c1[nH]c1ccc(Cl)cc21 (stereo unspecified)
inactive | Cc1cc(C)nc(SCC(=O)Nc2ncc(Cc3cccc4ccccc34)s2)n1
